# ChEMBL document CHEMBL4311965, “Antimicrobial activity of amphipathic α,α-disubstituted β-amino amide derivatives against ESBL - CARBA producing multi-resistant bacteria; effect of halogenation, lipophilicity and cationic character” (Eur J Med Chem, 2019)
# How the values were obtained:
# Enterococcus faecium [1] = assay: Antibacterial activity against multidrug-resistant Enterococcus faecium 50673722 cultured in BHIB medium assessed as reduction in bacterial growth incubated for 24 hrs by microdilution susceptibility test; type: functional; conditions: Enterococcus faecium, 50673722, 24 h
# Procedure, shortened: (§1)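 Enterococci grown in Brain Heart Infusion broth, otherwise broth microdilution per CLSI M07-A9 (modified). Concentrated DMSO stocks kept at r.t. and diluted in double-distilled water, final DMSO <1%. Inoculum 1–1.2 x 10⁶ cells/mL mixed 1:1 with compound. 37 °C, 24 h, four parallels. OD₆₀₀ read-out, lowest concentration with no growth.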
# Klebsiella pneumoniae = assay: Antibacterial activity against multidrug-resistant Klebsiella pneumoniae 50625602 producing oxcillinase-245 cultured in MHB medium assessed as reduction in bacterial growth incubated for 24 hrs by microdilution susceptibility test; type: functional; conditions: Klebsiella pneumoniae, 50625602, 24 h
# Procedure, shortened: (§2)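 Broth microdilution per CLSI M07-A9 (modified). Working solutions made from concentrated DMSO stocks kept at r.t., diluted in double-distilled water, final DMSO <1%. Inoculum 1–1.2 x 10⁶ cells/mL in Mueller-Hinton broth, mixed 1:1 with compound. 37 °C, 24 h, four parallels. Read as OD₆₀₀. Where precipitation left residual OD, the point of major OD decrease was taken as the inhibitory concentration.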
# Acinetobacter baumannii [2] = assay: Antibacterial activity against multidrug-resistant Acinetobacter baumannii K55-13 producing oxcillinase-24 cultured in MHB medium assessed as reduction in bacterial growth incubated for 24 hrs by microdilution susceptibility test; type: functional; conditions: K55-13, 24 h; procedure, shortened: as §2
# Escherichia coli [3] = assay: Antibacterial activity against Escherichia coli ATCC 25922 cultured in MHB medium assessed as no bacterial growth incubated at 37 degC for 24 hrs by microdilution susceptibility test; type: functional; conditions: ATCC 25922, 24 h
# Procedure, shortened: (§3)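 Broth microdilution per CLSI M07-A9 with modifications. Inoculum about 2.5–3 x 10⁴ cells/mL in Mueller-Hinton broth, mixed 1:1 with test derivative. DMSO stocks diluted in double-distilled water, final DMSO <1%. Incubation 24 h at 37 °C (20 °C for C. glutamicum). Growth and sterility controls included; oxytetracycline reference.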
# Enterococcus faecium [4] = assay: Antibacterial activity against multidrug-resistant Enterococcus faecium 50901530 cultured in BHIB medium assessed as reduction in bacterial growth incubated for 24 hrs by microdilution susceptibility test; type: functional; conditions: Enterococcus faecium, 50901530, 24 h; procedure, shortened: as §1
# Erythrocyte = assay: Hemolytic activity against human RBC incubated for 1 hr; type: cell-based
# Procedure, shortened: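 Heparinized human blood washed three times in warm PBS and set to 10% hct. Erythrocytes at 1% v/v final, with compound in PBS (DMSO <1%), shaken 1 h at 37 °C and then centrifuged. Supernatant absorbance read at 405 and 545 nm after PBS background subtraction. Haemolysis taken relative to 1% Triton X-100. Three independent replicates, EC50 averaged.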
# Pseudomonas aeruginosa [5] = assay: Antibacterial activity against Pseudomonas aeruginosa PA01 DSM 19880 (ATCC 15692) cultured in MHB medium assessed as no bacterial growth incubated at 37 degC for 24 hrs by microdilution susceptibility test; type: functional; conditions: PAO1 DSM 19880 (ATCC 15692); procedure, shortened: as §3
# Staphylococcus aureus [6] = assay: Antibacterial activity against multidrug-resistant Staphylococcus aureus NCTC 10442 cultured in MHB medium assessed as reduction in bacterial growth incubated for 24 hrs by microdilution susceptibility test; type: functional; conditions: NCTC 10442, 24 h; procedure, shortened: as §2
# [7] = test system: Corynebacterium glutamicum; assay: Antibacterial activity against Corynebacterium glutamicum ATCC 13032 cultured in MHB medium assessed as no bacterial growth incubated at 20 degC for 24 hrs by microdilution susceptibility test; type: functional; conditions: ATCC 13032, 24 h; procedure, shortened: as §3
# [8] = Selectivity index, ratio of EC50 for hemolytic activity against human RBC to MIC for antibacterial activity against Escherichia coli ATCC 25922; type: toxicity; conditions: human red blood cells (RBC)
# Procedure, shortened: (§4)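 Selectivity index is the RBC haemolysis EC50 divided by the MIC against the E. coli or S. aureus reference strain.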
# Escherichia coli [9] = assay: Antibacterial activity against multidrug-resistant Escherichia coli 50739822 producing New Delhi metallo-beta-lactamase-1 cultured in MHB medium assessed as reduction in bacterial growth incubated for 24 hrs by microdilution susceptibility test; type: functional; conditions: Escherichia coli, 50739822, 24 h; procedure, shortened: as §2
# [10] = Selectivity index, ratio of EC50 for hemolytic activity against human RBC to MIC for antibacterial activity against Staphylococcus aureus ATCC 9144; type: toxicity; conditions: human red blood cells (RBC); procedure, shortened: as §4
# Pseudomonas aeruginosa [11] = assay: Antibacterial activity against multidrug-resistant Pseudomonas aeruginosa K34-73 producing Verona integron encoded metallo beta-lactamse-4 cultured in MHB medium assessed as reduction in bacterial growth incubated for 24 hrs by microdilution susceptibility test; type: functional; conditions: K34-73, 24 h; procedure, shortened: as §2
# Enterococcus faecium [12] = assay: Antibacterial activity against multidrug-resistant Enterococcus faecium TUH50-22 cultured in BHIB medium assessed as reduction in bacterial growth incubated for 24 hrs by microdilution susceptibility test; type: functional; conditions: TUH50-22, 24 h; procedure, shortened: as §1
# Enterococcus faecium [13] = assay: Antibacterial activity against multidrug-resistant Enterococcus faecium K36-18 cultured in BHIB medium assessed as reduction in bacterial growth incubated for 24 hrs by microdilution susceptibility test; type: functional; conditions: K36-18, 24 h; procedure, shortened: as §1
# Escherichia coli [14] = assay: Antibacterial activity against multidrug-resistant Escherichia coli 50579417 producing oxcillinase-48 cultured in MHB medium assessed as reduction in bacterial growth incubated for 24 hrs by microdilution susceptibility test; type: functional; conditions: Escherichia coli, 50579417, 24 h; procedure, shortened: as §2
# Escherichia coli [15] = assay: Antibacterial activity against multidrug-resistant Escherichia coli 50639799 producing Verona integron encoded metallo beta-lactamse-29 cultured in MHB medium assessed as reduction in bacterial growth incubated for 24 hrs by microdilution susceptibility test; type: functional; conditions: Escherichia coli, 50639799, 24 h; procedure, shortened: as §2
# Acinetobacter baumannii [16] = assay: Antibacterial activity against multidrug-resistant Acinetobacter baumannii K12-21 producing oxcillinase-58 cultured in MHB medium assessed as reduction in bacterial growth incubated for 24 hrs by microdilution susceptibility test; type: functional; conditions: K12-21, 24 h; procedure, shortened: as §2
# Enterococcus faecium [17] = assay: Antibacterial activity against multidrug-resistant Enterococcus faecium 50758899 cultured in BHIB medium assessed as reduction in bacterial growth incubated for 24 hrs by microdilution susceptibility test; type: functional; conditions: Enterococcus faecium, 50758899, 24 h; procedure, shortened: as §1
# Acinetobacter baumannii [18] = assay: Antibacterial activity against multidrug-resistant Acinetobacter baumannii K63-58 producing oxcillinase-23 cultured in MHB medium assessed as reduction in bacterial growth incubated for 24 hrs by microdilution susceptibility test; type: functional; conditions: K63-58, 24 h; procedure, shortened: as §2
# Staphylococcus aureus [19] = assay: Antibacterial activity against multidrug-resistant Staphylococcus aureus IHT 99040 cultured in MHB medium assessed as reduction in bacterial growth incubated for 24 hrs by microdilution susceptibility test; type: functional; conditions: IHT 99040, 24 h; procedure, shortened: as §2
# Pseudomonas aeruginosa [20] = assay: Antibacterial activity against multidrug-resistant Pseudomonas aeruginosa K44-24 producing imipenem-type carbapenemase-14 cultured in MHB medium assessed as reduction in bacterial growth incubated for 24 hrs by microdilution susceptibility test; type: functional; conditions: K44-24, 24 h; procedure, shortened: as §2
# Pseudomonas aeruginosa [21] = assay: Antibacterial activity against multidrug-resistant Pseudomonas aeruginosa K34-7 producing Verona integron encoded metallo beta-lactamse-2 cultured in MHB medium assessed as reduction in bacterial growth incubated for 24 hrs by microdilution susceptibility test; type: functional; conditions: K34-7, 24 h; procedure, shortened: as §2
# Pseudomonas aeruginosa [22] = assay: Antibacterial activity against multidrug-resistant Pseudomonas aeruginosa 50692172 producing New Delhi metallo-beta-lactamase-1 cultured in MHB medium assessed as reduction in bacterial growth incubated for 24 hrs by microdilution susceptibility test; type: functional; conditions: Pseudomonas aeruginosa, 50692172, 24 h; procedure, shortened: as §2
SMILES,MIC (Enterococcus faecium [1]),MIC (Klebsiella pneumoniae),MIC (Acinetobacter baumannii [2]),MIC (Escherichia coli [3]),MIC (Enterococcus faecium [4]),EC50 (Erythrocyte),MIC (Pseudomonas aeruginosa [5]),MIC (Staphylococcus aureus [6]),MIC [7],selectivity ratio [8],MIC (Escherichia coli [9]),selectivity ratio [10],MIC (Pseudomonas aeruginosa [11]),MIC (Enterococcus faecium [12]),MIC (Enterococcus faecium [13]),MIC (Escherichia coli [14]),MIC (Escherichia coli [15]),MIC (Acinetobacter baumannii [16]),MIC (Enterococcus faecium [17]),MIC (Acinetobacter baumannii [18]),other results
NCCNC(=O)C(CN)(Cc1ccc(F)c2ccccc12)Cc1ccc(F)c2ccccc12,16 µg/mL,8 µg/mL,32 µg/mL,4 µg/mL,16 µg/mL,74 µg/mL,8 µg/mL,8 µg/mL,2 µg/mL,19,16 µg/mL,19,32 µg/mL,8 µg/mL,16 µg/mL,8 µg/mL,16 µg/mL,32 µg/mL,8 µg/mL,16 µg/mL,MIC (Staphylococcus aureus [19]): 16 µg/mL; MIC (Pseudomonas aeruginosa [20]): 32 µg/mL; MIC (Pseudomonas aeruginosa [21]): > 32 µg/mL; MIC (Pseudomonas aeruginosa [22]): > 32 µg/mL
N=C(N)NCCNC(=O)C(CNC(=N)N)(Cc1ccc(F)c2ccccc12)Cc1ccc(F)c2ccccc12,16 µg/mL,> 32 µg/mL,> 32 µg/mL,16 µg/mL,4 µg/mL,329 µg/mL,8 µg/mL,4 µg/mL,0.5 µg/mL,21,32 µg/mL,165,> 32 µg/mL,8 µg/mL,16 µg/mL,32 µg/mL,32 µg/mL,> 32 µg/mL,16 µg/mL,> 32 µg/mL,MIC (Staphylococcus aureus [19]): 4 µg/mL; MIC (Pseudomonas aeruginosa [20]): > 32 µg/mL; MIC (Pseudomonas aeruginosa [21]): > 32 µg/mL; MIC (Pseudomonas aeruginosa [22]): > 32 µg/mL
